An excerpt weighted towards active compounds, which were near 4.6% of everything screened.
CHO parental Ca: signal in parental CHO cells, OX1R antagonist counter-screen; parental CHO-K1, ATP-induced calcium, Fluo-8 fluorescence; inhibition, % at 5.6 µM; 330,000 compounds, 0.63% hits; AID 463079;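 active = inhibition above that plate's mean sample inhibition plus 3 SD, cut at about 26% in these data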;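 also: 0% = ATP-challenged DMSO wells and 100% = DMSO wells without ATP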
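Test system: parental CHO cells; detection: calcium-sensitive Fluo-8 fluorescence; evaluation: percent inhibition of calcium signal; also added: ATP as calcium-mobilizing challenge; repeats: one well per compound; control set: ATP-challenged DMSO wells low, unchallenged DMSO wells high; compound: single nominal dose of 5.6 µM per compound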
OX1R antag-1: blocks the human orexin 1 receptor. CHO/OX1R cells, Fluo-8 calcium fluorescence, orexin A. inhibition, % at 5 µM. 330,000 compounds, 0.43% hits. AID 434989;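 active = inhibition above its plate's threshold, mean inhibition of all tested compounds on the plate plus 3 SD, cut at about 37% in these data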;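 also: 0% = orexin A challenge wells and 100% = SB-334867-A antagonist wells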
Target sequence (O43613 whole entry, looked up): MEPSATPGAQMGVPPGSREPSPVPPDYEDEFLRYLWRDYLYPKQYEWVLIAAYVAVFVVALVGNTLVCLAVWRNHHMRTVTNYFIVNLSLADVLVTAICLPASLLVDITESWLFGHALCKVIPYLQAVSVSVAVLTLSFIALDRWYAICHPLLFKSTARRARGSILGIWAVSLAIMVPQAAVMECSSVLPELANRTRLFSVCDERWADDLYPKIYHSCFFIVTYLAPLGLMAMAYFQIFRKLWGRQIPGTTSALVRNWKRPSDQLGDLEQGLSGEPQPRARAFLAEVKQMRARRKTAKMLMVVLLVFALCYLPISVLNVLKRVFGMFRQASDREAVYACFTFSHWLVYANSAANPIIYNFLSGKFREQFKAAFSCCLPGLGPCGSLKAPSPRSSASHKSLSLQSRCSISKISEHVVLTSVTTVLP
TAAR1 antagonist: antagonists of human TAAR1; CHO RD-HGA16 TAAR1, Fluo-8 calcium fluorescence, antagonist; Q96RJ0; 360,000 compounds, 1.5% hits; inhibition, % at 3 µM;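 active = inhibition above a per-plate cutoff, the mean inhibition of test compounds on that plate plus 3 SD, cut at about 49% in these data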;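 also: 0% = DMSO plus EC80 beta-PEA response and 100% = DMSO alone without agonist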
Target sequence (Q96RJ0 whole entry, looked up): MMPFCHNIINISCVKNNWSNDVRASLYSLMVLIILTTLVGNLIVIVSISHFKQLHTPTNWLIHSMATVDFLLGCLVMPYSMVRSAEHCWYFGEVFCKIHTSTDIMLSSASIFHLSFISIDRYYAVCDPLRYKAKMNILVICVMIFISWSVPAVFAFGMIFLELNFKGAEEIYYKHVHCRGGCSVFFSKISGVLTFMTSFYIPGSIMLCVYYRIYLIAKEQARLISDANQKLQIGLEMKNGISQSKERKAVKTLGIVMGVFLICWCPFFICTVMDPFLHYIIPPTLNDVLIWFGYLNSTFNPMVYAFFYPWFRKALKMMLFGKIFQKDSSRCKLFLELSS
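Test system – hTAAR1-expressing CHO RD-HGA16 cells, Gα16-coupled · Reagent – β-PEA at EC80 concentration, post-compound challenge · Compound dosing – 3 µM, single point · Timing – 140 s kinetic read after compound, 140 s after agonist · Detection – Fluo-8 intracellular calcium dye fluorescence, real-time kinetic reads · Control set – DMSO and EC80 PEA controls · Repeats – n of 1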
GPR7 antag: blocks human GPR7 receptor signaling. P48145. 290,000 compounds, 1.1% hits. inhibition, % at 4.4 µM. GPR7-expressing cells, fluorescence antagonist assay. AID 1861; in the data active = inhibition above about 16%, passing the limit was not always enough;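 also: cells stimulated with the agonist NPW; 0% = agonist with vehicle and 100% = vehicle without agonist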
TAAR1 agonist: human TAAR1 agonism; Q96RJ0; CHO RD-HGA16 TAAR1, Fluo-8 calcium fluorescence; vehicle wells 0%, saturating PEA agonist 100%; activation, % at 3 µM; 360,000 compounds, 0.99% hits; AID 624467;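 active = activation above the mean activation of all test compounds in the run plus 3 SD, cut at about 38% in these data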
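Assay system – CHO-derived RD-HGA16 cells with stable Gα16 and human TAAR1 · Compound dosing – one-point dosing at 3 µM (nominal) · Incubation – 17-24 h seeding, 75 min 37 °C dye, 30 min RT · Measured by – kinetic Fluo-8 calcium fluorescence · Control set – DMSO vehicle as 0%, PEA at EC100 as 100% · Repeats – single well for each compound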
OX1R antag-2: OX1R (human) antagonism; O43613; OX1R-expressing cells, FRET antagonist read-out; inhibition, % at 6.6 µM; 330,000 compounds, 1.8% hits; in the data active = inhibition mostly above about 38%, no sharp cut-off; inactive = mostly below about 40%;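 also: 0% = agonist challenge alone and 100% = reference antagonist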
* marks the source's active call; other numbers are inactive results.

How did C#CCn1c(S(=O)(=O)Cc2ccc(F)cc2)nc(-c2ccccc2)c1-c1ccccc1 do in these assays?
CHO parental Ca: -18.9; OX1R antag-1: -19.8; TAAR1 antagonist: 4.0; GPR7 antag: -8.5; TAAR1 agonist: 2.1; OX1R antag-2: 40.1*

How did CC(OC(=O)c1ccc([N+](=O)[O-])o1)C(=O)Nc1nc(-c2ccc(F)c(F)c2)cs1 (stereo not drawn) do in these assays?
TAAR1 antagonist: 58.6*; TAAR1 agonist: 6.0

How did Cn1c(SCc2cccc([N+](=O)[O-])c2)nc2ccccc2c1=O do in these assays?
CHO parental Ca: 35.8*; OX1R antag-1: 67.7*; TAAR1 antagonist: 23.7; TAAR1 agonist: 2.8; OX1R antag-2: 54.0*

How did Cc1nnc2n1N=CC=C(c1ccccc1)S2 do in these assays?
CHO parental Ca: -9.3; OX1R antag-1: -4.0; TAAR1 antagonist: 5.2; GPR7 antag: 16.0; TAAR1 agonist: 7.6; OX1R antag-2: 53.6*

Results for CN(Cc1ccccc1C#N)S(=O)(=O)c1cccs1 ?
CHO parental Ca: -1.0; OX1R antag-1: -4.0; TAAR1 antagonist: 2.6; GPR7 antag: -13.0; TAAR1 agonist: -0.3; OX1R antag-2: 11.2

Results for Nc1cc(C(=O)N/N=C/c2cccc([N+](=O)[O-])c2)n[nH]c1=O ?
CHO parental Ca: -2.1; OX1R antag-1: -7.5; TAAR1 antagonist: -19.1; GPR7 antag: -10.0; TAAR1 agonist: 3.4; OX1R antag-2: 51.7*

What do the screens show for `CCCCNc1c(-c2cccc(-c3ccc(OC)cc3)c2)nc2ccc(C)cn12`?
CHO parental Ca: 73.8*; OX1R antag-1: 46.5*; TAAR1 antagonist: 81.2*; TAAR1 agonist: 11.6; OX1R antag-2: 52.3

How did COc1ccc(C2=NOC(Cn3nc(C(=O)NCc4ccc(C)cc4)cc3-c3ccccc3)C2)cc1 (stereo not drawn) do in these assays?
CHO parental Ca: 1.2; OX1R antag-1: 4.3; TAAR1 antagonist: 57.8*; TAAR1 agonist: 11.7; OX1R antag-2: 43.7

Results for CN(C)c1ccc(NC2=C(Cl)C(=O)c3ccccc3C2=O)cc1 ?
CHO parental Ca: 34.7*; OX1R antag-1: 30.7; TAAR1 antagonist: 66.2*; GPR7 antag: 5.9; TAAR1 agonist: 2.8; OX1R antag-2: 92.4*

Results for CC1Cc2ccccc2N1c1ncnc2nc[nH]c12 (stereo not drawn) ?
CHO parental Ca: -13.8; OX1R antag-1: 12.0; GPR7 antag: -8.9; OX1R antag-2: 74.5*

What do the screens show for `O=C(/C=C/c1c(Cl)cccc1Cl)NCCc1ccccc1`?
CHO parental Ca: 5.6; OX1R antag-1: -11.4; TAAR1 antagonist: 44.2; GPR7 antag: -7.7; TAAR1 agonist: 37.6*; OX1R antag-2: 7.2

How did COc1ccc(-c2cc(C(=O)N3CCN(c4ncccn4)CC3)c3ccccc3n2)cc1OC do in these assays?
CHO parental Ca: -12.7; OX1R antag-1: -18.3; TAAR1 antagonist: 57.3*; TAAR1 agonist: 13.2; OX1R antag-2: 5.6

Results for NC(=S)N=Nc1c(O)[nH]c2ccccc12 ?
CHO parental Ca: -3.9; OX1R antag-1: -8.9; TAAR1 antagonist: 7.0; GPR7 antag: -6.8; TAAR1 agonist: 1.1; OX1R antag-2: 26.3

What do the screens show for `CCCSc1ccc2nc(-c3ccccc3)cn2c1`?
CHO parental Ca: -16.5; OX1R antag-1: -24.0; TAAR1 antagonist: -2.5; GPR7 antag: -12.7; TAAR1 agonist: -0.6; OX1R antag-2: 10.4

Results for NC(Cc1ccc(C(F)(F)F)cc1)c1csc(Nc2ccc(C(=O)c3ccccc3)cc2)n1 (stereo not drawn) ?
TAAR1 antagonist: 27.0; TAAR1 agonist: 36.1

How did Cc1cccn2cc(CCNS(=O)(=O)c3ccc([N+](=O)[O-])cc3)nc12 do in these assays?
CHO parental Ca: -4.9; OX1R antag-1: -14.9; TAAR1 antagonist: -3.3; GPR7 antag: -5.8; TAAR1 agonist: 1.1; OX1R antag-2: 26.1

Results for Cc1ccc(S(=O)(=O)N2c3ccccc3-c3c(ssc3=S)C2(C)C)cc1 ?
CHO parental Ca: -30.2; OX1R antag-1: 42.4*; TAAR1 antagonist: -25.0; GPR7 antag: -16.6; TAAR1 agonist: -0.5; OX1R antag-2: 87.8*

What do the screens show for `O=C(NNC(=O)c1ccc([N+](=O)[O-])cc1)c1ccc(F)cc1`?
CHO parental Ca: -0.2; OX1R antag-1: 5.6; TAAR1 antagonist: -19.6; TAAR1 agonist: 5.4; OX1R antag-2: 61.5

What do the screens show for `O=C(COc1ccccc1Cl)Nc1cc(NC(=O)COc2ccccc2Cl)cc(C(=O)O)c1`?
TAAR1 antagonist: 19.0; GPR7 antag: -7.2; TAAR1 agonist: -2.6

How did Cc1nnsc1C(=O)N1CCCC(Nc2ccc(F)c(F)c2)C1 (stereo not drawn) do in these assays?
CHO parental Ca: 1.8; OX1R antag-1: -0.6; TAAR1 antagonist: -0.9; GPR7 antag: -0.6; TAAR1 agonist: 2.4; OX1R antag-2: 6.9

What do the screens show for `CSc1ccc(S(=O)(=O)NCC(=O)OCCOc2ccccc2)cc1[N+](=O)[O-]`?
CHO parental Ca: 21.0; OX1R antag-1: -13.0; TAAR1 antagonist: 29.1; TAAR1 agonist: 8.0; OX1R antag-2: 53.8*

What do the screens show for `Nc1ccccc1C(=O)NN=Cc1cccc([N+](=O)[O-])c1`?
TAAR1 antagonist: 7.0; TAAR1 agonist: 1.1

Results for C[C@@H]1NC(=O)N(c2ccc(F)cc2)C1=O ?
TAAR1 antagonist: -11.2; GPR7 antag: -6.7; TAAR1 agonist: 1.2

How did CCOc1ccc(N(CC(=O)Nc2cccc(Cl)c2)S(=O)(=O)c2c(C)noc2C)cc1 do in these assays?
CHO parental Ca: 39.6*; OX1R antag-1: -5.4; TAAR1 antagonist: 18.3; GPR7 antag: -6.0; TAAR1 agonist: -1.6; OX1R antag-2: 17.6

How did COc1cccc(NC(=O)C(=O)NCC(c2ccco2)N2CCc3ccccc3C2)c1 (stereo not drawn) do in these assays?
CHO parental Ca: -15.8; OX1R antag-1: -13.3; TAAR1 antagonist: -21.1; TAAR1 agonist: 11.4; OX1R antag-2: 16.2

How did CCC(C)c1c(N)n(S(=O)(=O)c2ccc(C)cc2)oc1=O (stereo not drawn) do in these assays?
TAAR1 antagonist: 2.1; TAAR1 agonist: 5.4

How did N#Cc1cccc(NC(=O)CC2CCCC2)c1 do in these assays?
CHO parental Ca: -2.2; OX1R antag-1: -23.1; TAAR1 antagonist: -8.4; GPR7 antag: -10.8; TAAR1 agonist: 1.3; OX1R antag-2: 21.7

What do the screens show for `CCCc1nc2ccccc2c(C(=O)OCC(=O)Nc2cccc(S(=O)(=O)N3CCOCC3)c2)c1CC`?
CHO parental Ca: 6.1; OX1R antag-1: -4.7; TAAR1 antagonist: 51.6*; GPR7 antag: -14.6; TAAR1 agonist: 2.8; OX1R antag-2: 19.2
